ChEMBL document CHEMBL3627611, “Carbonic anhydrase inhibitors: Design, synthesis, kinetic, docking and molecular dynamics analysis of novel glycine and phenylalanine sulfonamide derivatives” (Bioorg Med Chem, 2015)
Activity calls are given as the source filed them. The rule behind the calls is not given here.

Experiments:
Carbonic anhydrase 1 [1] = molecular target: T1, Carbonic anhydrase 1 (Homo sapiens, UniProt P00915); assay: Competitive inhibition of cytosolic carbonic anhydrase 1 esterase activity isolated from human erythrocytes in presence of 4-nitrophenylacetate
Outline: (§1)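 Esterase activity followed at 348 nm as 4-nitrophenylacetate (3 mM stock) converts to 4-nitrophenylate, 3 min at 25 °C, in 0.05 M Tris–SO4 pH 7.4. Blank without enzyme; uninhibited control = 100%. Several inhibitor concentrations, each in triplicate; KI from activity-versus-[inhibitor] plots via Cheng–Prusoff.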
Target sequence in this assay (P00915 2-261 limits assumed): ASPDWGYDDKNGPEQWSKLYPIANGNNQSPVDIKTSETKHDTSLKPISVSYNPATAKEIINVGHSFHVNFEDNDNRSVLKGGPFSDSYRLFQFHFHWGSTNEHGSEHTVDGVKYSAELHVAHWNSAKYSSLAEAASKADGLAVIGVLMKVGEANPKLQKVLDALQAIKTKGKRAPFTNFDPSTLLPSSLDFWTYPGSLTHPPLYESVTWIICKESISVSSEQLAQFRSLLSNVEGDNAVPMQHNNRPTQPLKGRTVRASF

Carbonic anhydrase 1 [2] = molecular target: T1, Carbonic anhydrase 1; assay: Inhibition of cytosolic carbonic anhydrase 1 esterase activity isolated from human erythrocytes using 4-nitrophenylacetate as substrate measured over 3 mins by spectrophotometric analysis; outline: as §1
Target sequence in this assay (P00915 whole entry): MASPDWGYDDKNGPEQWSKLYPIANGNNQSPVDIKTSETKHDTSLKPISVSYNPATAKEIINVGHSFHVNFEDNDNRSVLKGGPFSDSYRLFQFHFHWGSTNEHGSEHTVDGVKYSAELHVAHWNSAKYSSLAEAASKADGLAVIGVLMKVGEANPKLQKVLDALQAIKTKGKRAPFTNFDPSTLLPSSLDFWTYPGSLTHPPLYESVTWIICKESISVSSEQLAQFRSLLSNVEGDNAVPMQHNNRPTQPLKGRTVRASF

Carbonic anhydrase 2 = Carbonic anhydrase 2 (Homo sapiens, UniProt P00918); assay: Inhibition of cytosolic carbonic anhydrase 2 esterase activity isolated from human erythrocytes using 4-nitrophenylacetate as substrate measured over 3 mins by spectrophotometric analysis

inhibition (Carbonic anhydrase 1 [1])	Ki (Carbonic anhydrase 1 [2])	Ki (Carbonic anhydrase 2)	SMILES
Active	14.7 µM		Cc1ccc(S(=O)(=O)N[C@@H](Cc2ccccc2)C(=O)OCc2ccccc2)cc1
Active	29.6 µM		Cc1ccc(S(=O)(=O)NCC(=O)OCc2ccccc2)cc1
Active	106 µM	56.4 µM	COC(=O)CNS(=O)(=O)c1ccc(C)cc1
		19.3 µM	Cc1ccc(S(=O)(=O)NCC(=O)N2CCCCC2)cc1
Active	120 µM	144 µM	Cc1ccc(S(=O)(=O)NCC(=O)O)cc1
Active	63.7 µM		COC(=O)[C@H](Cc1ccccc1)NS(=O)(=O)c1ccc(C)cc1
Active	100 µM		Cc1ccc(S(=O)(=O)N[C@@H](Cc2ccccc2)C(=O)N2CCCCC2)cc1
Active	315 µM	104 µM	Cc1ccc(S(=O)(=O)N[C@@H](Cc2ccccc2)C(=O)O)cc1
